Hits are enriched below; roughly 2.1% of the tested compounds scored in any of these assays.
FAS TE block – FAS thioesterase (human) inhibition; AID 602261; 360,000 tested, 0.67% active; inhibition, % at 15 µM; recombinant FAS-TE, OMFH fluorogenic substrate, fluorescence endpoint; P49327;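 active means compounds whose normalised, plate-corrected inhibition of enzyme fluorescence in the single-dose primary screen is 50% or more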
Runt-CBFb FRET – Runt domain-CBFb interaction inhibition | Cerulean-Runt/Venus-CBFb FRET ratio 530/480, 1 h | inhibition, % at 20 µM | 220,000 tested, 0.46% active;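 active means inhibition over about 50% at 20 µM in the single-dose screen, limit read from the data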
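Measured by: fluorescence energy transfer, 422 nm excitation, 530/480 nm emission; test system: Cerulean-tagged RUNX1 Runt domain (FRET donor) fusion protein; buffer or medium: Tris pH 7.5 buffer with BSA; compound: one dose, 20 µM compound, 1% DMSO; times: two 1 h room-temperature incubations shielded from light; benchmarks: unlabeled CBFb 5 µM, positive control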
Runt-SMMHC FRET – inhibitors of human RUNX1 Runt domain binding to CBFb-SMMHC; Q01196+Q13951; Cerulean-Runt/Venus-CBFb-SMMHC FRET ratio 530/480, 1 h; inhibition, % at 20 µM; 220,000 tested, 0.74% active;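 active means mean inhibition across duplicate retests at 20 µM reaching about 50%, limit read from the data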;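 further: inhibitors lower the FRET ratio by blocking Runt binding to CBFb-SMMHC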
RanGTP-Imp inh – inhibitors of RanGTP-importin-beta interaction, primary screen, biochemical, FRET, CFP-Ran, YFP-importin-beta, homogeneous. inhibition, % (test concentration not listed). cell-free CFP-Ran/YFP-importin-beta FRET ratio. 300,000 tested, 1.1% active;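 active means more than half of the replicate wells show a fall in the fluorescence ratio signal beyond about 16%, limit read from the data, passing the limit was not always enough; inconclusive means exactly half of the replicate wells pass the set limit; inactive means fewer than half of replicates pass the limit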
Calpain2 inh – blocks pig calpain II enzyme activity. 220,000 tested, 0.37% active. purified calpain II, fluorogenic peptide substrate, 30 min. inhibition, % at 16 µM;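 active means inhibition above about 50%, limit read from the data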
A number is an active result; – = inactive; ? = inconclusive; · = no result given.

SMILES	FAS TE block	Runt-CBFb FRET	Runt-SMMHC FRET	RanGTP-Imp inh	Calpain2 inh
O=C(CSc1ccc2nnc(-c3ccncc3)n2n1)Nc1nccs1	–	–	–	–	65
CCOc1cc(/C=C(\C#N)C(=O)Nc2cccc(C(=O)O)c2)ccc1OCc1ccccc1Cl	–	·	·	78	·
CCOc1ccc(C(=O)N2CCN(S(=O)(=O)c3cccs3)CC2)c(OCC)c1	–	·	·	–	·
Cc1ccc(S(=O)(=O)c2c(N)n(CCCO)c3nc4ccccc4nc23)cc1	–	–	–	–	–
O=C(Nc1nc(=O)[nH]s1)c1ccccc1	–	–	–	–	57.0
O=C(NCCc1nnc2ccc(NCc3ccc(Cl)cc3)nn12)c1ccccc1	–	–	–	–	57
O=C(O)c1ccc(-c2ccc(/C=C3\NC(=O)N(Cc4ccc(Cl)cc4)C3=O)o2)cc1Cl	–	–	–	58	–
O=C(O)C1CC=CCC1C(=O)NCc1ccc(Cl)c(Cl)c1 (centres undefined)	–	·	·	–	·
C/C(=N\Nc1ccc([N+](=O)[O-])cc1)c1cc2ccccc2o1	–	–	–	–	–
O=C1C2CC=CCC2C(=O)N1c1ncn[nH]1 (centres undefined)	–	–	–	39	–
Cc1ccc(CNC(=O)[C@H](Cc2ccccc2)NC(=O)C2CCNCC2)cc1	–	·	·	–	·
O=C(NNc1cc(N2CCOCC2)nc(N2CCOCC2)n1)c1ccc([N+](=O)[O-])cc1	–	–	–	63	–
COc1ccc(OC)c(C2C(C(=O)Nc3nc4ccccc4s3)=C(C)NC3=C2C(=O)CCC3)c1 (centres undefined)	–	–	142	–	–
Cn1c(=O)c2c(nc(Br)n2CCSc2ncccn2)n(C)c1=O	–	–	–	24.7	–
COc1cc(/C=C2\Oc3cc(O)ccc3C2=O)ccc1O	–	–	78.5	–	–
COC(C)(C)[C@@H](O)COc1c2ccoc2cc2oc(=O)ccc12	–	·	·	·	·
CCCCC(=O)OCC(=O)c1[nH]c(C)c(C(C)=O)c1C	–	–	–	–	89.3
CCN(CC)c1ccc(C(=O)NNC(=O)CCNC(=O)c2ccccc2)cc1	–	·	·	·	·
CN(CC(=O)Nc1c(Cl)cccc1Cl)C(=O)Cn1[nH]c(=O)c2ccccc2c1=O	–	·	·	·	·
CCN(CC)c1cc(C)c(C#N)c2nc3ccccc3n12	–	55	90	32	–
Cc1ccc(C(=O)N/C(=C\c2ccc(Br)cc2)c2nc(=S)[nH][nH]2)cc1	–	–	–	28	–
c1ccc2c(C3=NNC(=NC4CC4)SC3)c[nH]c2c1	–	–	–	–	–
C=CCNC(=O)c1n[nH]c2c1CC(C(C)(C)CC)CC2 (centres undefined)	–	·	·	·	·
Cc1c(NS(=O)(=O)c2cc(Br)cc3c2N(C(=O)C2CC2)CC3)c(=O)n(-c2ccccc2)n1C	–	–	–	–	–
CCn1c(SCc2ccc(F)cc2)nnc1C1CCN(S(=O)(=O)c2ccc(OC)cc2)CC1	–	–	–	–	59
Cn1c(-c2ccc3c(c2)OCO3)cc(=O)c2ccccc21	–	–	–	–	–
Cc1ccc(NC(=O)CCC(=O)N/N=C/c2cc([N+](=O)[O-])ccc2O)cc1	–	–	–	?	–
CC(=O)c1cc2c(ccc3ccccc32)oc1=O	–	·	·	116	·

High-throughput results as filed in PubChem.
